One data set deals with ZIKV. The settings on record: ref Sultana et al., 2018; cited from earlier work.
For the next data set, the system named is HCV. The settings on record: ref Bost et al., 2003; cited from earlier work.
Data set [1] relates to BHK-21 cells. In words: Annexin V staining, size and granularity. Type of data set: cell-based. The settings on record: infected or uninfected BHK-21 cells, 24 h. A digest of the protocol: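 Infected and/or treated BHK-21 cells resuspended in binding buffer with annexin V, incubated 15 min at 4 °C, then diluted with binding buffer and centrifuged 5 min. Analysed by flow cytometry for annexin V, with cell size from forward scatter (FSC) and granularity from side scatter (SSC).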

For data set [2], the system named is DENV-2. In words: Post-infection plaque reduction assay. The class given is cell-based, Dengue virus. The settings on record: S.71 at 50 and 100 μM, POD at 0.1 μM; six days. In outline:
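BHK-21 cells infected with DENV-2 (MOI=1) for 2 h at 37 °C, 5% CO2, then washed with PBS. Test compound (12.5–100 µM) added in 1.5% carboxymethylcellulose medium; positive control as log dilutions 0.1–100 µM. Incubated 6 days, then plaques counted in 3 independent assays. EC50 defined as the concentration reducing viral plaques by 50%.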

The test system of data set [3] is BHK-21 cells. In words: Cell recovery assay. Type of data set: cell-based. A digest of the protocol:
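BHK-21 cells on coverslips exposed 24 h to test compound. Compound then removed, monolayers washed and cultured 3 days in DMEM with 2% FBS. Cells fixed with 3.8% paraformaldehyde and nuclei stained with Hoechst 33342. Morphology imaged by differential interference contrast with a 60x objective.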

The test system of data set [4] is DENV-2. In words: Negative-strand RNA production. The class given is cell-based, Dengue virus. The settings on record: S.71 72.4 μM, POD 0.1 μM; 6 and 12 hpi.
Data set [5] has as its system DENV-2. In words: Time-of-addition. The settings on record: S.71 72.4 μM, POD 0.1 μM added at 6 and 12 hpi, 24 h exposure, MOI=1. Type of data set: cell-based, Dengue virus. In outline:
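BHK-21 cells infected (MOI=1, 2 h, 37 °C, 5% CO2) and washed with PBS. DMEM with 2% FBS containing test compound (72.4 µM; positive control 0.1 µM) added at 6, 12, 24 or 36 hpi, then incubated a further 24 h. Supernatant titrated by plaque assay. DMSO <0.05%. Three independent experiments, mean ± s.e.m., one-way ANOVA.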

Data set [6] relates to BHK-21 cells. In words: Cytotoxicity assay. Type of data set: cell-based.
Data set [7] has as its system DENV-2. In words: Fluorescence imaging of dsRNA and ENV protein. The class given is cell-based, Dengue virus. The settings on record: treatment at 6 and 12 hpi; S.71 72.4 µM, POD 0.1 µM. In outline:
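BHK-21 cells on coverslips infected with DENV-2 (MOI=1, 2 h). Test compound (72.4 µM; positive control 0.1 µM) added at 6 or 12 hpi and left 24 h. Cells washed with cytoskeleton buffer, fixed in 3.8% paraformaldehyde and immunostained for ENV (4G2) and dsRNA (J2), with tubulin and Hoechst nuclei. Imaged with a 60x objective; mean fluorescence intensity quantified. Three independent triplicate experiments; unpaired t-test.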

Data set [8] relates to BHK-21 cells. In words: Fluorescence imaging of microtubules, MTOC and endoplasmic reticulum. The settings on record: for MTOC localization/detection: BHK-21 cells, 24 h treatment. Type of data set: cell-based. A digest of the protocol:
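BHK-21 cells on coverslips infected (MOI=1, 2 h) or mock, then treated 24 h with test compound from 6 or 12 hpi. Fixed in 3.8% paraformaldehyde. Microtubules stained with anti-α/β-tubulin and MTOC with anti-γ-tubulin; […] used as comparator. For ER imaging, cells were transfected with pmKate2-ER plasmid and infected 24 h later. Imaged with a 60x objective.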

The next data set has as its system ER. The settings on record: treatment during 2 h; ref Terasaki et al., 1986; cited from earlier work.

Each structure is given as a SMILES string.

Regarding `CC(=O)O[C@H]1C(=O)[C@@]2(C)[C@H]([C@H](OC(=O)c3ccccc3)[C@]3(O)C[C@H](OC(=O)[C@H](O)[C@@H](NC(=O)c4ccccc4)c4ccccc4)C(C)=C1C3(C)C)[C@]1(OC(C)=O)CO[C@@H]1C[C@@H]2O` [paclitaxel], in the data set on ZIKV, the ZIKV viral infection result is reported as “reduced”. Besides, the HCV viral infection entry with HCV is “reduced”.
`COc1cc2c(c(OC)c1OC)-c1ccc(OC)c(=O)cc1[C@@H](NC(C)=O)CC2` [colchicine]: the ZIKV viral infection result in the data set on ZIKV was “reduced”. Besides, in the data set on HCV, the HCV viral infection result is “reduced”.
Consider `COc1cc([C@@H]2c3cc4c(cc3[C@H](O)[C@H]3COC(=O)[C@H]23)OCO4)cc(OC)c1OC` [POD, Podophyllotoxin], for which, in the data set with BHK-21 cells [1], the “cell granularity (SSC)” value is “increase in cell granularity”, the “cell size (FSC)” value is listed as “changes in cell size were not observed” and the “phosphatidylserine exposure (annexin V)” value is “nor changes in phosphatidylserine exposure”. For the same molecule, in the data set with DENV-2 [2], the “viral titer in post-infection treatment” value is on record as “effective”. Moreover, in the data set on BHK-21 cells [3] (24 h treatment, then nutrient-supplemented medium), the “recovery of cell morphology after treatment removal” value is “recovered their normal morphology after three days”. In the data set with BHK-21 cells [3] (BHK-21 cells, 24 h), the “nuclei after 24 h treatment” value is “pyknotic and fragmented nuclei”. Besides, the “negative-strand RNA copies” value in the data set on DENV-2 [4] is given as “low numbers of copies”. Moreover, the “viral yield of DENV-2” value in the data set on DENV-2 [5] was “effective”. Besides, the “concentrations at which very toxic” value with BHK-21 cells [6] (CC50 could not be determined) is reported as over 1 µM. Besides, the “effect on cells below 1 µM” value in the data set with BHK-21 cells [6] (below 1 µM) is listed as “cytostatic”. In the data set with DENV-2 [7], the “ENV protein signal (MFI)” value is reported as “significant decreases” and the “dsRNA signal (MFI)” value is on record as “significant decreases”. In addition, in the data set with BHK-21 cells [8] (6 hpi or 12 hpi, infected and mock cells), the “effect on rough endoplasmic reticulum” value is given as “ER retraction”. Besides, the MTOC localization/detection result in the data set with BHK-21 cells [8] is reported as “not detected”. Also, the “cell morphology and microtubule distribution” value in the data set on BHK-21 cells [8] (infected and uninfected cells treated at 6 or 12 hpi, 24 h, S.71 72.4 µM, POD 0.1 µM) is “round morphology and fragmented microtubules”.
Consider `COC(=O)Nc1nc2ccc(C(=O)c3cccs3)cc2[nH]1` [nocodazole], for which, in the data set on ER, the “effect on ER” value is reported as “ER retraction”. In the data set on ZIKV, the ZIKV viral infection entry is recorded as “reduced”. Also, the MTOC localization/detection entry in the data set with BHK-21 cells [8] was “not detected”. In addition, the HCV viral infection result in the data set on HCV was “reduced”.

The values above are taken from article PMC10194330 (Virus Research, 2022).
